Published values gathered from unrelated publications.
Lines come from different studies, so protocols differ.
Target: Ephrin type-A receptor 7 (EPHA7, Homo sapiens, UniProt Q15375)

For `C=CC(=O)N1CCC(C(=O)NCC(=O)N2CCN(c3nc(-c4cnc(N)nc4C(F)F)nc(N4CCOCC4)n3)CC2)CC1`, the remaining binding was 100% (binding, competition with immobilised ligand; 1 µM).
With `Cc1cc(-n2nc(Cc3cc(F)cc(C(F)(F)F)c3)nc2C)ccc1C(N)=O` the remaining binding was 98% (cell-free assay, competition with immobilised ligand; 1 µM).
The remaining binding of `COc1ccnn2ncc(-c3ccnc(N(C)C)n3)c12` is reported as 93% (binding; 1 µM).
The remaining binding of `O=C1NC(c2ccccn2)Sc2ccccc21` (centres unmarked) is reported as 72% (cell-free assay, competition with immobilised ligand; 1 µM).
`CNC(=O)[C@@H]1CC[C@@H](n2c(-c3ccc4cnccc4c3)nc3ccc(C(=O)NCc4cccc(C(N)=O)c4)cc32)C1` gave a remaining binding of 100% (binding, competition with immobilised ligand; 1 µM).
For `O=C(NCCCN1CCOCC1)c1ccc(Nc2nccc(-c3cc4ccccc4s3)n2)cc1`, the remaining binding was 100% (binding, competition with immobilised ligand; 1 µM).
For `CN(CCCC(F)(F)F)c1nccc(-c2cnn3ncccc23)n1`, the remaining binding was 96% (binding; 1 µM).
`CN(C)C(=O)Cn1cc(-c2nc(C3(c4ccc(-c5cnc(N)nc5)cc4)CC3)no2)cn1` has a remaining binding of 92% (cell-free assay, competition with immobilised ligand; 1 µM).
The remaining binding of `C[C@@H]1CCN(c2nccc(-c3cnn4ncccc34)n2)C1` is reported as 84% (binding; 1 µM).
For `CN(C)C(=O)Cn1cc(-c2nc([C@@](C)(c3ccc(-c4cnc(N)nc4)cc3)C3CC3)no2)cn1`, the remaining binding was 98% (cell-free assay, competition with immobilised ligand; 1 µM).
The remaining binding of `N[C@H]1CCN(c2nccc(-c3cnn4ncccc34)n2)C1` is reported as 100% (binding; 1 µM).
For `O=C(NCCCN1CCOCC1)c1ccc(Nc2ncc(Cl)c(-c3ccc(Cl)s3)n2)cc1`, the remaining binding was 60% (binding, competition with immobilised ligand; 1 µM).
For `O=C(Nc1c[nH]nc1C(=O)NC1CCNCC1)c1cc(F)cc(F)c1`, the remaining binding was 100% (binding, competition with immobilised ligand; 1 µM).
`CCN1CCN(Cc2ccc(C(=O)Nc3ccc(C)c(Oc4ccc5c(c4)CC(=O)N5)c3)cc2C(F)(F)F)CC1` gave a remaining binding of 89% (binding, competition with immobilised ligand; 1 µM).
`O=C(Nc1cnc(Oc2ccc(F)cc2)nc1)N1CCc2ncccc2[C@@H]1c1ccc(F)cc1` has a remaining binding of 88% (cell-free assay, competition with immobilised ligand; 1 µM).
`COc1cnc(Nc2cccc(S(N)(=O)=O)c2)nc1N1CCN(c2ccccc2)CC1` has a remaining binding of 86% (binding, competition with immobilised ligand; 1 µM).
`CN(C)c1ncc(F)c(-c2cnn3ncccc23)n1` gave a remaining binding of 100% (binding; 1 µM).
For `Cn1cc(Cl)c2c(Oc3c(F)cc(Nc4cc(Cl)nc(N)n4)cc3F)ccnc21`, the remaining binding was 96% (cell-free assay, competition with immobilised ligand; 0.1 µM).
The remaining binding of `O=C(c1ccc(Nc2ncc(Cl)c(-c3ccc(Cl)s3)n2)cc1)N1CCC(N2CCCC2)CC1` is reported as 56% (binding, competition with immobilised ligand; 1 µM).
For `CC1CCCN1c1nccc(-c2cnn3ncccc23)n1` (centres unmarked), the remaining binding was 99% (binding; 1 µM).
